Screening data: PubChem BioAssay, several laboratories
Sampled rows, rich in hits. Any-hit rate of the full collection: about 2.1%.
Cardiac RTF inh = cardiac RTF calcium desensitization | actives 0.12% (n = 340,000) | AID 493244 | P19429+P45379 | IANBD-labeled cardiac RTF, Ca2+ fluorescence | inhibition, % at 7.15 µM;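 active means inhibition above the mean inhibition of all tested compounds plus 3 SD, cut at about 17% in these data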;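 further: assay run at fixed EC70 calcium of 1.6 mM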
UCH37 inh = blocks the human deubiquitinase UCH37; Q9Y5K5; purified proteasome/UCH37, Ub-AMC cleavage fluorescence; inhibition, % (test concentration not listed); actives 0.33% (n = 330,000); AID 588478;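 active means mean inhibition over replicate wells above about 20%, limit read from the data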
Target sequence (Q9Y5K5 whole entry, looked up): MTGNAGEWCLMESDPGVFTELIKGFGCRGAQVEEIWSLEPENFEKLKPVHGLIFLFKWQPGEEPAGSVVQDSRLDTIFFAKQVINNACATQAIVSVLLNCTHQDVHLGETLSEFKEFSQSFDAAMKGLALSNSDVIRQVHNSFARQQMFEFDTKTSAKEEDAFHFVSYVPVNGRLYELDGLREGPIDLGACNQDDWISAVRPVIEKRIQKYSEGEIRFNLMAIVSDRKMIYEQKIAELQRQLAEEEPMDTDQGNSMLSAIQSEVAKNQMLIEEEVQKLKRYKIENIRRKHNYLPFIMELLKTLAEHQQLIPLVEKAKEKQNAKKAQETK
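Test system – human UCH37 enzyme supplied as purified proteasome complex · Incubation – 30 min preincubation with enzyme, 25 min cleavage at room temperature · Detection – AMC fluorescence from Ub-AMC cleavage, excitation 355 nm, emission 460 nm · Benchmarks – no-proteasome wells (full inhibition) and compound-free wells (no inhibition)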
Efflux pump inh = antifungal efflux pump inhibition, Nile Red retention; S. cerevisiae Candida pump triplex; inhibition, % at 10 µM; actives 0.44% (n = 330,000);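 active means plate passing quality check with inhibition over a set limit, or well fluorescence over plate mean plus 4 SD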;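 further: Nile Red retained in pooled yeast measured as flow cytometry median fluorescence; higher means more Nile Red kept so more efflux inhibition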
ARNT TACC3 PPI = disrupts binding between human ARNT and TACC3; inhibition, % at 9.99 µM; Q9Y6A5; actives 0.66% (n = 390,000); AlphaScreen His-ARNT PAS-B/GST-TACC3 binding, luminescence; TACC3 fragment carries E629A point mutation;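 active means mean inhibition of replicates at least 50% and at least half of replicates each reaching 50%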
RTF Ca sens act = cardiac RTF calcium sensitization | IANBD-labeled TnC RTF fluorescence at EC20 calcium; 0% EC20 calcium, 100% full calcium | P19429+P45379 | activation, % at 7.2 µM | AID 493008 | actives 0.24% (n = 340,000);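 active means activation above the mean over all tested compounds plus 3 SD, cut at about 30% in these data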;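 further: rise in fluorescence read as greater calcium sensitivity of cardiac thin filaments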
Mot1-301 SUMO = SUMOylation pathway inhibition by Mot1-301 growth rescue | growth rescue, % at 18.8 µM | S. cerevisiae Mot1-301 growth rescue, ATP luminescence, 38.5C; percent above DMSO median, 100 means doubled | actives 1% (n = 320,000) | AID 2716;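 active means every valid replicate shows activation above 250% relative to neutral control wells; inactive means the rest, any valid replicate at or below 250%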
AlphaScreen ctr = AlphaScreen artifact in ARNT/TACC3 counter-screen; shares compounds with ARNT TACC3 PPI; His-ARNT PASB-GST AlphaScreen artifact counter-screen, luminescence; AC50, µM (top dose mostly 68 µM); actives 50% (n = 1,200); AID 651705;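 active means every separate test run was called active for a drop in luminescence, with AC50 within twice the top valid dose, actives reach about 71 µM in these data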
Numbers stand for hits; i = inactive; nt = no result shown; + = active, no number.

SMILES	Cardiac RTF inh	UCH37 inh	Efflux pump inh	ARNT TACC3 PPI	RTF Ca sens act	Mot1-301 SUMO	AlphaScreen ctr
C#CCOCCOCCOCCNc1nc(N2CCN(C(=O)C([C@@H](C)O)n3cc([C@@H](N)CCCCN)nn3)CC2)nc(N2CCN(C(=O)C([C@@H](C)O)n3cc([C@@H](N)CCCCN)nn3)CC2)n1 (some centres undefined)	i	i	i	60	i	i	i
O=C(C[C@@H]1C[C@@H]2c3cc(NC(=O)C4CCOCC4)ccc3O[C@@H]2[C@H](CO)O1)NCc1cccnc1	nt	nt	nt	55	nt	nt	i
COc1cccc(C(=O)Nc2nnc(-c3cccs3)o2)c1	i	i	i	52	i	i	67µM
O=C(CCNc1n[nH]c(=O)[nH]c1=O)NN=Cc1ccc(Br)cc1	nt	i	nt	nt	nt	nt	nt
CC(/C=C/c1ccc2c(c1)OCO2)=NNC(=O)c1ccncc1	nt	i	nt	nt	nt	nt	nt
S=c1[nH]nc(-c2ccco2)n1N=Cc1ccccn1	nt	i	nt	nt	nt	nt	nt
NS(=O)(=O)c1ccc(CCNC(=O)COC(=O)c2ccc([N+](=O)[O-])o2)cc1	i	i	i	71	i	i	i
NC(CC(=O)Nc1cc(C(F)(F)F)ccc1Cl)=NO	nt	i	nt	nt	nt	nt	nt
CCOc1cc(/C=N/Nc2ncc(C)c(=O)[nH]2)ccc1O	i	nt	i	54	i	i	i
COc1cc(C=NNC(=O)c2ccc(COc3ccccc3Cl)o2)cc(Br)c1O	nt	i	nt	nt	nt	nt	nt
Cc1ccc(-c2cc(C(F)(F)F)c(C#N)c(SCC(=O)O)n2)cc1	i	nt	i	i	i	i	nt
Cc1ccc(C)c(S(=O)(=O)N2CCCOC2CNC(=O)C(=O)NCCCn2ccnc2)c1 (centres undefined)	i	i	i	56	i	i	i
O=C1NCC(c2ccccc2)C1C(=O)NN=Cc1ccc(-c2cccc(Cl)c2Cl)o1 (centres undefined)	nt	i	nt	nt	nt	nt	nt
Nc1nonc1-n1nnc(C(=O)NN=Cc2ccccn2)c1CNc1ccccc1	nt	i	nt	nt	nt	nt	nt
COC(=O)C(=NNc1ccc(C)cc1)N1CCCc2ccccc21	nt	i	nt	nt	nt	nt	nt
COc1ccc(C2C(C#N)=C(N)Oc3c2ccc2cccnc32)cc1OC (centres undefined)	i	i	i	62	i	i	i
Nc1nonc1-n1nnc(C(=O)NN=Cc2ccc(O)cc2)c1COc1ccc(F)cc1	nt	i	nt	nt	nt	nt	nt
CC1=CC(C)(C)N(C(=O)C(C)N2C(=O)c3ccccc3C2=O)c2ccc(C)cc21 (centres undefined)	i	i	i	+	i	i	i
Cc1cccnc1Nc1nc(-c2ccccc2)cs1	i	i	i	i	i	i	nt
Cc1ccc(-c2cnc(SCC(=O)N3CCCc4ccccc43)n2C)cc1	i	i	i	i	i	i	nt
O=C(CCC1N=C2c3ccccc3N=C(SCC(=O)NCc3ccco3)N2C1=O)NCc1ccco1 (centres undefined)	i	i	i	i	i	i	nt
O=C1CC(C(=O)Nc2ccc(Cl)cc2)S/C(=N\N=Cc2ccco2)N1 (centres undefined)	nt	i	nt	nt	nt	nt	nt
COc1ccc(OC)c(NC(=O)COC(=O)Cn2nnc(-c3ccccc3)n2)c1	i	i	i	+	i	nt	i
Nn1c(SC/C=C/c2ccccc2)nnc1-c1ccccn1	i	i	i	54	i	i	60µM
OC12CCCCC1C(c1ccc3c(c1)OCO3)N(Cc1cccc(F)c1)CC2 (centres undefined)	i	i	nt	i	i	i	nt
SMILES	Cardiac RTF inh	UCH37 inh	Efflux pump inh	ARNT TACC3 PPI	RTF Ca sens act	Mot1-301 SUMO	AlphaScreen ctr
CCC1CCCCN1S(=O)(=O)c1ccc(NC(=O)CSc2ncccc2C(=O)O)cc1 (centres undefined)	i	i	i	44	i	nt	14µM
O=S(=O)(N[C@H]1CC[C@@H](CCn2cc(-c3ccccn3)nn2)O[C@H]1CO)c1cccc(F)c1	nt	nt	nt	88	nt	nt	39µM
Cc1ccccc1N(CC(=O)NN=Cc1ccc(Cl)cc1)C(=O)c1ccccc1	nt	i	nt	nt	nt	nt	nt
C(=N\Nc1ncnc2nc[nH]c12)/c1cccs1	i	nt	i	51	i	i	i
O=C(NCCCn1ccnc1)C(=O)NCC(c1ccco1)N1CCN(c2ccccc2)CC1 (centres undefined)	i	i	i	45	i	i	i
COC(=O)c1ccccc1-c1ccc(C(c2c(C)[nH][nH]c2=O)c2c(C)[nH][nH]c2=O)o1	i	i	i	60	i	i	i
O=C(CSC1=NNC(c2ccccn2)S1)Nc1ccccc1 (centres undefined)	i	i	i	58	i	i	6.4µM
Cc1cccc(Nc2nc(-c3ccccn3)nnc2-c2ccccc2)n1	nt	nt	nt	nt	nt	nt	0.53µM
O=C(COc1ccc(Cl)cc1)NNC(=O)c1ccccn1	i	i	i	i	i	i	nt
Cc1ccc(C(=O)Nc2nc(C)c(C(=O)N(C)C)s2)o1	i	i	i	i	i	i	nt
O=C(COC(=O)c1ccc([N+](=O)[O-])o1)NCc1ccccc1	i	i	i	20	i	i	i
O=C(CN1C(=O)NC2(CCCCCCC2)C1=O)N1CCc2ccccc2C1	i	i	i	i	i	i	nt
CCCOc1ccc(-c2c(C(=O)NN=Cc3ccc(OCC)cc3)nnn2-c2nonc2N)cc1	nt	i	nt	nt	nt	nt	nt
Cc1ccc(C(=O)NCCNC(=O)c2ccc(C)nc2)cc1	i	i	i	i	i	i	nt
CC(CC(=O)Nc1ccc2c(c1)OCCO2)=NNC(=O)c1cccc(O)c1	nt	i	nt	nt	nt	nt	nt
Cc1cc(C)c(C(N)=O)c(Nc2cccc3ccccc23)n1	i	i	i	68	i	i	i
COc1ccc(-c2nc3ccccc3c(=O)n2CC(C)C)cc1	i	i	i	i	i	i	nt
Cc1cccc(Nc2nc(-c3ccccn3)cs2)n1	i	i	i	73	i	i	47µM
O=C(NN=Cc1ccccc1C(=O)O)c1cccc(S(=O)(=O)N2CCOCC2)c1	nt	i	nt	nt	nt	nt	nt
CC(C=NNC(=O)CNc1n[nH]c(=O)[nH]c1=O)c1ccccc1 (centres undefined)	nt	i	nt	nt	nt	nt	nt
O=C(NCCCn1ccnc1)C(=O)NCC1OCCN1S(=O)(=O)c1ccc(F)cc1 (centres undefined)	i	i	i	58	i	i	32µM
O=C(NCCCn1ccnc1)C(=O)NCC(c1ccco1)N1CCN(c2ccc(F)cc2)CC1 (centres undefined)	i	i	i	59	i	i	i
Cc1oc2c(c1C(=O)c1ccc(Cl)cc1)C(=O)C(=O)c1ccccc1-2	i	nt	nt	nt	i	nt	nt
Cc1c(C)c2c(OCC(=O)N3CCC(C(=O)NCC(C)C)CC3)cc3c(c2oc1=O)CCC(C)(C)O3	i	i	i	nt	i	i	nt
C[C@@H]1CN([C@H](C)CO)S(=O)(=O)c2ccc(C3=CCCC3)cc2O[C@H]1CN(C)Cc1ccccn1	nt	nt	nt	17	nt	nt	51µM
SMILES	Cardiac RTF inh	UCH37 inh	Efflux pump inh	ARNT TACC3 PPI	RTF Ca sens act	Mot1-301 SUMO	AlphaScreen ctr
COc1cccc(/C(O)=C2/C(=O)C(=O)N(CCN3CCOCC3)C2c2cccnc2)c1 (centres undefined)	i	i	i	i	i	nt	nt
C#CCOCCOCCOCCNc1nc(N2CCN(C(=O)Cn3cc(CCCCN)nn3)CC2)nc(N2CCN(C(=O)[C@H](CCCCN)n3cc(CCCC)nn3)CC2)n1	i	i	i	32	i	i	i
COc1cc2c(cc1OC)CN(C(=S)Nc1c(C)cccc1C)CC2	i	i	i	i	i	i	nt
O=C(C1=C(O)C(=O)N(Cc2ccccc2)C1c1ccncc1)c1ccco1 (centres undefined)	i	i	i	21	i	i	i
CN(C)c1ccc(C(C[N+](=O)[O-])c2c(N)n(C)c(=O)n(C)c2=O)c(F)c1C#N (centres undefined)	i	i	i	i	i	i	nt
Cc1cc(OCC(=O)Nc2ccc(CN3CCOCC3)cc2)c2c(C)cc(=O)oc2c1	i	i	i	i	i	i	nt
